Source: ChEMBL document CHEMBL1128190, “Inhibition of E-selectin-, ICAM-1-, and VCAM-1-mediated cell adhesion by benzo[b]thiophene-, benzofuran-, indole-, and naphthalene-2-carboxamides: identification of PD 144795 as an antiinflammatory agent” (J Med Chem, 1995)
pIC50: −log10 of the molar value. Each block holds one molecule with its values, some of them ahead of it.

Columns and labels:
[1] = Cell adhesion measured using the inhibitory concentration against Human umbilical vein endothelial cell (HUVEC) activation, with Na51CrO4 as radioligand at 100 uM; format: functional
Outline: (§1)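 Confluent second-passage HUVEC monolayers were stimulated with TNF-α (200 U/mL) for 4 h with or without compound at 100 μM, then washed. Fresh human neutrophils labelled with Na⁵¹CrO₄ (5 × 10⁵) were added for 30 min at 37 °C. Non-adherent cells were aspirated and adherent cells lysed in NH₄OH; lysates were γ-counted. Results are % inhibition of TNF-stimulated adherence, triplicate. IC50 came from linear regression at 33.3–1.0 μM.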

[2] = The compound was tested for cell adhesion by measuring the inhibitory concentration against Human umbilical vein endothelial cell (HUVEC) activation, using Na51CrO4 as radioligand at 100 uM; format: functional; outline: as §1
[3] = The compound was tested for cell adhesion by measuring the inhibitory concentration against Human umbilical vein endothelial cell (HUVEC) activation, using calcein-AM radioligand at 100 uM; format: functional
[4] = The compound was tested for cell adhesion by measuring the inhibitory concentration against Human umbilical vein endothelial cell (HUVEC) activation, using calcein-AM as radioligand at 33 uM; format: functional
[5] = The compound was tested for inhibitory activity against E-Selectin mediated cell adhesion in Human umbilical endothelial cell culture, by using HUVEC surface expression assay.; format: functional, cell-based
Outline: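 Confluent HUVECs were given compound 30 min before TNF-α (140 U/mL final), then incubated 4 h at 37 °C. Unstimulated background was subtracted and results given as % inhibition versus vehicle. IC50 came from linear regression; average of two assays, each in triplicate.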

[6] = The compound was tested for cell adhesion by measuring the inhibitory concentration against Human umbilical vein endothelial cell (HUVEC) activation, using Na51CrO4 as radioligand.; format: functional, cell-based
[7] = The compound was tested for inhibitory activity against intercellular adhesion molecule (ICAM)-1 mediated cell adhesion in Human umbilical endothelial cell culture, by using HUVEC surface expression assay.; format: functional, cell-based
Outline: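 HUVECs were pretreated with compound for 30 min, then stimulated with TNF-α (140 U/mL final) for 4 h at 37 °C. Unstimulated background was subtracted and results given as % inhibition versus vehicle. IC50 came from linear regression; average of two triplicate assays.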

[8] = The compound was tested for inhibitory activity against intercellular adhesion molecule (ICAM)-1 mediated cell adhesion in Human aortic endothelial cell culture, by using HAEC surface expression assay at 50 uM; format: functional
Outline: (§2)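 Confluent human aortic endothelial cells were incubated with TNF-α (250 U/mL) and compound (0.005% DMSO final) for 18 h. Cells were formalin-fixed and probed with anti-ICAM-1 mAb (2 h, 37 °C), then peroxidase anti-mouse IgG (1 h) and colour reagent (15 min). Read-out was OD414.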

[9] = The compound was tested for inhibitory activity against vascular cell adhesion molecule (VCAM)-1 mediated cell adhesion in Human aortic endothelial cell culture, by using HAEC surface expression assay at 50 uM; format: functional
Outline: (§3)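 Human aortic endothelial cells at confluence were incubated with TNF-α (250 U/mL) and compound (0.005% DMSO final) for 18 h, then formalin-fixed. Cells were probed with anti-VCAM-1 mAb (2 h, 37 °C), then biotin anti-mouse IgG+IgM F(ab)₂ (1 h), then [¹²⁵I]streptavidin (15 min, 4 °C). NaOH digests were counted.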

[10] = The compound was tested for cell adhesion by measuring the inhibitory concentration against Human umbilical vein endothelial cell (HUVEC) activation, using Na51CrO4 as radioligand at 50 uM; format: functional
[11] = The compound was tested for cell adhesion by measuring the inhibitory concentration against Human umbilical vein endothelial cell (HUVEC) activation, using Na51CrO4 as radioligand at 100 micro M; format: functional; outline: as §1
[12] = The compound was tested for cell adhesion by measuring the inhibitory concentration against Human umbilical vein endothelial cell (HUVEC) activation, using calcein-AM as radioligand at 100 uM; format: functional
[13] = The compound was tested for cell adhesion by measuring the inhibitory concentration against Human umbilical vein endothelial cell (HUVEC) activation, using calcein-AM as radioligand; format: functional, cell-based
[14] = Tested for cell adhesion by measuring the inhibitory concentration against Human umbilical vein endothelial cell (HUVEC) activation, using Na51CrO4 as radioligand at 100 uM; format: functional; outline: as §1
[15] = The compound was tested for inhibitory activity against intercellular adhesion molecule (ICAM)-1 mediated cell adhesion in Human aortic endothelial cell culture, by using HAEC surface expression assay.; format: functional, cell-based; outline: as §2
[16] = The compound was tested for inhibitory activity against vascular cell adhesion molecule (VCAM)-1 mediated cell adhesion in Human aortic endothelial cell culture, by using HAEC surface expression assay.; format: functional, cell-based; outline: as §3
Rattus norvegicus = test: Inhibitory activity against Mycobacterium-induced foot-pad edema(MFE); format: functional

SMILES: CC(C)Oc1c(C(N)=O)sc2ccc(OCc3ccccc3)cc12
inhibition at 100 µM [1]: < 4%

SMILES: Cc1ccc2sc(C(N)=O)c(OC(C)C)c2c1
inhibition at 100 µM [1]: 61%

SMILES: CCNC(=O)c1c(OC(C)C)c2cc(OC)ccc2[s+]1[O-] (stereo not given)
inhibition at 100 µM [2]: 36%

SMILES: COc1ccc2sc(C(=O)NCc3ccccc3)c(OC(C)C)c2c1
inhibition at 100 µM [3]: 35%

SMILES: CNC(=O)c1sc2ccc(OC)cc2c1SC(C)C
inhibition at 33 µM [4]: 61%

pIC50 [5]: 5.10
pIC50 [6]: 4.85
pIC50 [7]: 5.30
SMILES: COc1ccc2oc(C(N)=O)c(OC(C)C)c2c1

SMILES: COc1ccc2sc(C(N)=O)c(SC)c2c1
inhibition at 100 µM [1]: 81%

SMILES: COc1ccc2ccc(C(=O)Nc3ccccc3)c(OC(C)C)c2c1
inhibition at 100 µM [1]: < 4%

pIC50 [5]: 5.07
pIC50 [6]: 4.96
pIC50 [7]: 5.28
SMILES: COc1ccc2ccc(C(N)=O)c(OC(C)C)c2c1
inhibition at 50 µM [8]: 86%
inhibition at 50 µM [9]: 81%

pIC50 [5]: 5.10
pIC50 [6]: 5.10
pIC50 [7]: 5.60
SMILES: COc1ccc2[nH]c(C(N)=O)c(OC(C)C)c2c1
inhibition at 50 µM [8]: 89%
inhibition at 50 µM [9]: 83%

SMILES: COc1cccc2c(OC(C)C)c(C(N)=O)sc12
inhibition at 50 µM [8]: 21%
inhibition at 50 µM [10]: 35%
inhibition at 50 µM [9]: < 4%

SMILES: CCNC(=O)c1sc2ccc(OC)cc2c1OC(C)C
Inhibition [11]: 64%

SMILES: COc1ccc2sc(C(N)=O)c(SCCCCC(=O)O)c2c1
inhibition at 100 µM [12]: 37%

pIC50 [13]: 5.44
SMILES: CC(C)Sc1c(C(N)=O)sc2ccc(O)cc12

SMILES: COc1ccc2sc(C(=O)Nc3cccc(C(=O)O)c3)c(OC(C)C)c2c1
inhibition at 100 µM [1]: 28%

SMILES: COc1ccc2sc(C(N)=O)c(OC(C)(C)C)c2c1
inhibition at 100 µM [14]: 97%

SMILES: COc1ccc2sc(C(=O)NCC(=O)O)c(OC(C)C)c2c1
inhibition at 100 µM [1]: < 4%

SMILES: CNC(=O)c1c(OC(C)C)c2cc(OC)ccc2[s+]1[O-] (stereo not given)
inhibition at 100 µM [2]: 43%

SMILES: CC(C)Oc1c(C(N)=O)sc2ccc([N+](=O)[O-])cc12
inhibition at 100 µM [1]: 40%

SMILES: COc1ccc2oc(C(=O)Nc3ccccc3)c(OC(C)C)c2c1
inhibition at 100 µM [1]: < 4%

pIC50 [6]: 4.30
SMILES: COc1ccc2sc(C(=O)Nc3ccc(C(=O)O)cc3)c(OC(C)C)c2c1

pIC50 [15]: 5.00
pIC50 [5]: 5.18
pIC50 [16]: 5.40
pIC50 [6]: 5.06
pIC50 [7]: 5.40
SMILES: COc1ccc2c(c1)c(OC(C)C)c(C(N)=O)[s+]2[O-] (stereo not given)
ID40 (Rattus norvegicus): 10.9 mg/kg

SMILES: COc1ccc2sc(C(N)=O)c(Sc3ccccc3)c2c1
inhibition at 100 µM [1]: 48%

SMILES: COc1ccc2sc(C(N)=O)c(OCc3ccccc3)c2c1
inhibition at 100 µM [1]: 57%

pIC50 [5]: 5.04
pIC50 [6]: 5.00
pIC50 [7]: 5.43
SMILES: COc1ccc2c(c1)c(OC(C)C)c(C(N)=O)n2C
inhibition at 50 µM [8]: 92%
inhibition at 50 µM [9]: 84%

SMILES: CC(C)Oc1c(C(N)=O)sc2ccc(N)cc12
inhibition at 100 µM [1]: 49%

SMILES: CC(C)Oc1c(C(N)=O)ccc2ccccc12
inhibition at 100 µM [1]: < 4%

pIC50 [6]: 4.92
SMILES: COc1ccc2sc(C(N)=O)c(SC(C)C)c2c1

SMILES: COc1ccc2c(c1)c(OC(C)C)c(C(=O)Nc1ccccc1)[s+]2[O-] (stereo not given)
inhibition at 100 µM [12]: < 4%
